Laboratory results from publication PMC6510378 (Clinical and Translational Science, 2019).

Assays:
11β‐HSD2 = molecular target: T1, 11β‐HSD2 (Homo sapiens, UniProt P80365); assay: Urine 11β-HSD2 activity; type: in vivo; conditions: up to 50 mg q.d. for 14 days
T1 sequence (P80365 1-405): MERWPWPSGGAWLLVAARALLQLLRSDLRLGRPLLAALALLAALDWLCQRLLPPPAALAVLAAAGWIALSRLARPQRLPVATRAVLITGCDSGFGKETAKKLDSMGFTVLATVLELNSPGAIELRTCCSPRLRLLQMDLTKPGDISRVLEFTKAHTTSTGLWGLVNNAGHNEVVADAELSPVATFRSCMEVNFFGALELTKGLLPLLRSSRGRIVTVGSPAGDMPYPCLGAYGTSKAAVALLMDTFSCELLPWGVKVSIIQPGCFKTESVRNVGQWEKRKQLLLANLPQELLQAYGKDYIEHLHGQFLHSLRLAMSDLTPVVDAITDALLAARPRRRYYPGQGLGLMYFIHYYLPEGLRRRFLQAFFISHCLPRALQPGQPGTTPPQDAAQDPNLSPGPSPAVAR
Outline: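 Renal 11β-HSD2 activity was taken as the urinary cortisol/cortisone ratio. Subjects were healthy young Japanese, young non-Japanese and elderly non-Japanese adults on oral placebo or drug (10, 20 or 50 mg), single dose day 1 then once daily on days 5–18. The ratio was assessed on days 1 and 18.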

MAD study part 2 = type: in vivo, human
Outline: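 Healthy young non-Japanese adults, open-label oral dosing. 0.7 or 2 mg was given as a single dose on day 1, then after a 6-day washout once daily. 0.4 mg was given once daily on days 1–14. 0.2 mg followed a 3 mg loading dose on day 1, days 2–14. PK doses were given fasted 10 h, with no food for 4 h. Plasma drug was measured by validated HPLC-MS/MS, with below-limit values set to zero. AUClast was reported where AUCinf was not calculable.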

MAD study part 1 = type: in vivo, human
Outline: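 Healthy young Japanese, young non-Japanese and elderly non-Japanese adults got a single oral dose (10, 20 or 50 mg) or placebo on day 1. After a 4-day washout, dosing was once daily on days 5–18. PK-day doses were taken with 240 mL water after a 10-hour fast, with no food for 4 h. Plasma drug was measured by validated HPLC-MS/MS. Values below the limit of quantification were set to zero.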

[1] = tested on: models of neuropathic and dysfunctional pain; conditions: rats; cited from earlier work
[2] = MAD part 2, day 1 single dose 0.7 mg, young non-Japanese, n=6
[3] = MAD part 2, day 1 single dose 2 mg, young non-Japanese, n=2
[4] = MAD part 2, last day of q.d. 14 days 0.4 mg, young non-Japanese, n=2
[5] = MAD part 2, last day of q.d. 14 days 0.4 mg, young non-Japanese, n=4
[6] = MAD part 2, last day of q.d. 14 days 0.7 mg, young non-Japanese, n=1
[7] = MAD part 2, last day of q.d. 14 days 0.7 mg, young non-Japanese, n=6
[8] = MAD part 2, last day of q.d. 14 days 2 mg, young non-Japanese, n=4
[9] = MAD part 2, last day of q.d. 14 days 2 mg, young non-Japanese, n=5
[10] = MAD part 1, day 1 single dose 10 mg, young Japanese, n=8
[11] = MAD part 1, day 1 single dose 20 mg, elderly non-Japanese, n=9
[12] = MAD part 1, day 1 single dose 20 mg, young Japanese, n=8
[13] = MAD part 1, day 1 single dose 20 mg, young non-Japanese, n=8
[14] = MAD part 1, day 1 single dose 50 mg, young Japanese, n=8
[15] = MAD part 1, day 1 single dose 50 mg, young non-Japanese, n=8
[16] = MAD part 1, day 18 multiple dose q.d. 14 days 10 mg, young Japanese, n=8
[17] = MAD part 1, day 18 multiple dose q.d. 14 days 20 mg, elderly non-Japanese, n=9
[18] = MAD part 1, day 18 multiple dose q.d. 14 days 20 mg, young Japanese, n=8
[19] = MAD part 1, day 18 multiple dose q.d. 14 days 20 mg, young non-Japanese, n=8
[20] = MAD part 1, day 18 multiple dose q.d. 14 days 50 mg, young Japanese, n=8
[21] = MAD part 1, day 18 multiple dose q.d. 14 days 50 mg, young non-Japanese, n=7

With `Cn1c(-c2ccc(C(N)=O)cc2F)nnc1C(C)(C)Oc1c(F)cc(Cl)cc1F` [ASP3662] the “change in urinary cortisol to cortisone ratio relative to PBO” value (11β‐HSD2) was “no noteworthy changes”, the “steady state after 14 days of q.d. dosing” value (MAD study part 2; 0.2 and 0.4 mg, despite 3‐mg loading dose in 0.2‐mg group) was “not fully reached” and the “AUCinf (AUClast values presented, footnote a), Mean (SD)” value (MAD study part 2; [2]) was 0.2437 (0.4421) ng·hour/mL. For the same compound, the “AUCinf (AUClast values presented, footnote a), Median” value (MAD study part 2; [2]) was 0.01242 ng·h/mL, the “AUCinf (AUClast values presented, footnote a), Min–max” value (MAD study part 2; [2]) was 0 to 1.11 ng·h/mL and the “CL/F, Mean (SD)” value (MAD study part 2; [3]) was 42.21 (6.917) L/hour. For the same compound, the “CL/F, Median” value (MAD study part 2; [3]) was 42.21 L/h, the “CL/F, Min–max” value (MAD study part 2; [3]) was 37.3 to 47.1 L/h and the “VzF, Mean (SD)” value (MAD study part 2; [3]) was 5,472 (1,378) L. For the same compound, the “VzF, Median” value (MAD study part 2; [3]) was 5,472 L, the “VzF, Mean (SD)” value (MAD study part 2; [4]) was 2,516 (45.89) L and the “VzF, Median” value (MAD study part 2; [4]) was 2,516 L. The “VzF, Min–max” value (MAD study part 2; [4]) was 2,484–2,549 L, the “CL/F, Mean (SD)” value (MAD study part 2; [5]) was 10.83 (0.7639) L/hour and the “CL/F, Median” value (MAD study part 2; [5]) was 10.83 L/h. For the same compound, the “CL/F, Min–max” value (MAD study part 2; [5]) was 9.90 to 11.8 L/h, the “Ctrough, Mean (SD)” value (MAD study part 2; [5]) was 1.072 (0.1719) ng/mL and the “Ctrough, Median” value (MAD study part 2; [5]) was 1.053 ng/mL. For the same compound, the “Ctrough, Min–max” value (MAD study part 2; [5]) was 0.918 to 1.26 ng/mL, the “VzF, Mean (SD)” value (MAD study part 2; [6]) was 3,677 (NC) L and the “VzF, Median” value (MAD study part 2; [6]) was 3,677 L. The “VzF, Min–max” value (MAD study part 2; [6]) was 3,677–3,677 L, the “CL/F, Mean (SD)” value (MAD study part 2; [7]) was 11.44 (2.349) L/hour and the “CL/F, Median” value (MAD study part 2; [7]) was 11.34 L/h. The “CL/F, Min–max” value (MAD study part 2; [7]) was 7.45 to 14.2 L/h, the “Ctrough, Mean (SD)” value (MAD study part 2; [7]) was 1.389 (0.3190) ng/mL and the “Ctrough, Median” value (MAD study part 2; [7]) was 1.234 ng/mL. The “Ctrough, Min–max” value (MAD study part 2; [7]) was 1.10 to 1.83 ng/mL, the “VzF, Mean (SD)” value (MAD study part 2; [8]) was 1,231 (547.6) L and the “VzF, Median” value (MAD study part 2; [8]) was 1,165 L. For the same compound, the “VzF, Min–max” value (MAD study part 2; [8]) was 715–1,880 L, the “CL/F, Mean (SD)” value (MAD study part 2; [9]) was 9.41 (1.208) L/hour and the “CL/F, Median” value (MAD study part 2; [9]) was 9.139 L/h. The “CL/F, Min–max” value (MAD study part 2; [9]) was 8.23 to 11.4 L/h, the “Ctrough, Mean (SD)” value (MAD study part 2; [9]) was 3.493 (1.166) ng/mL and the “Ctrough, Median” value (MAD study part 2; [9]) was 3.437 ng/mL. For the same compound, the “Ctrough, Min–max” value (MAD study part 2; [9]) was 1.80 to 5.03 ng/mL, the “CL/F, Mean (SD)” value (MAD study part 1; [10]) was 9.254 (4.086) L/hour and the “CL/F, Median” value (MAD study part 1; [10]) was 7.651 L/h. The “CL/F, Min–max” value (MAD study part 1; [10]) was 5.05 to 15.3 L/h, the “CL/F, Mean (SD)” value (MAD study part 1; [11]) was 6.99 (2.152) L/hour and the “CL/F, Median” value (MAD study part 1; [11]) was 6.567 L/h. The “CL/F, Min–max” value (MAD study part 1; [11]) was 3.8 to 10.4 L/h, the “CL/F, Mean (SD)” value (MAD study part 1; [12]) was 9.993 (2.926) L/hour and the “CL/F, Median” value (MAD study part 1; [12]) was 9.182 L/h. For the same compound, the “CL/F, Min–max” value (MAD study part 1; [12]) was 6.03 to 15.0 L/h, the “CL/F, Mean (SD)” value (MAD study part 1; [13]) was 7.412 (2.61) L/hour and the “CL/F, Median” value (MAD study part 1; [13]) was 7.279 L/h. For the same compound, the “CL/F, Min–max” value (MAD study part 1; [13]) was 4.33 to 11.7 L/h, the “CL/F, Mean (SD)” value (MAD study part 1; [14]) was 6.758 (1.787) L/hour and the “CL/F, Median” value (MAD study part 1; [14]) was 6.240 L/h. For the same compound, the “CL/F, Min–max” value (MAD study part 1; [14]) was 4.30 to 9.40 L/h, the “CL/F, Mean (SD)” value (MAD study part 1; [15]) was 7.005 (2.789) L/hour and the “CL/F, Median” value (MAD study part 1; [15]) was 7.259 L/h. For the same compound, the “CL/F, Min–max” value (MAD study part 1; [15]) was 2.53 to 10.1 L/h, the “CL/F, Mean (SD)” value (MAD study part 1; [16]) was 6.07 (2.591) L/hour and the “CL/F, Median” value (MAD study part 1; [16]) was 5.708 L/h. For the same compound, the “CL/F, Min–max” value (MAD study part 1; [16]) was 3.02 to 9.87 L/h, the “Ctrough, Mean (SD)” value (MAD study part 1; [16]) was 37.65 (30.42) ng/mL and the “Ctrough, Median” value (MAD study part 1; [16]) was 24.76 ng/mL. The “Ctrough, Min–max” value (MAD study part 1; [16]) was 13.5 to 84.0 ng/mL, the “CL/F, Mean (SD)” value (MAD study part 1; [17]) was 5.675 (1.649) L/hour and the “CL/F, Median” value (MAD study part 1; [17]) was 5.675 L/h. For the same compound, the “CL/F, Min–max” value (MAD study part 1; [17]) was 2.81 to 8.51 L/h, the “Ctrough, Mean (SD)” value (MAD study part 1; [17]) was 63.58 (49.38) ng/mL and the “Ctrough, Median” value (MAD study part 1; [17]) was 52.25 ng/mL. For the same compound, the “Ctrough, Min–max” value (MAD study part 1; [17]) was 26.1 to 184 ng/mL, the “CL/F, Mean (SD)” value (MAD study part 1; [18]) was 8.322 (2.562) L/hour and the “CL/F, Median” value (MAD study part 1; [18]) was 8.117 L/h. The “CL/F, Min–max” value (MAD study part 1; [18]) was 4.47 to 13.5 L/h, the “Ctrough, Mean (SD)” value (MAD study part 1; [18]) was 34.01 (24.86) ng/mL and the “Ctrough, Median” value (MAD study part 1; [18]) was 26.35 ng/mL. For the same compound, the “Ctrough, Min–max” value (MAD study part 1; [18]) was 13.7 to 92.1 ng/mL, the “CL/F, Mean (SD)” value (MAD study part 1; [19]) was 6.487 (2.372) L/hour and the “CL/F, Median” value (MAD study part 1; [19]) was 6.473 L/h. The “CL/F, Min–max” value (MAD study part 1; [19]) was 3.64 to 10.3 L/h, the “Ctrough, Mean (SD)” value (MAD study part 1; [19]) was 58.68 (40.91) ng/mL and the “Ctrough, Median” value (MAD study part 1; [19]) was 42.71 ng/mL. For the same compound, the “Ctrough, Min–max” value (MAD study part 1; [19]) was 19.9 to 132 ng/mL, the “CL/F, Mean (SD)” value (MAD study part 1; [20]) was 10.46 (12.75) L/hour and the “CL/F, Median” value (MAD study part 1; [20]) was 6.58 L/h. The “CL/F, Min–max” value (MAD study part 1; [20]) was 3.80 to 41.8 L/h, the “Ctrough, Mean (SD)” value (MAD study part 1; [20]) was 115.3 (59.73) ng/mL and the “Ctrough, Median” value (MAD study part 1; [20]) was 103.3 ng/mL. The “Ctrough, Min–max” value (MAD study part 1; [20]) was 21.0 to 223 ng/mL, the “CL/F, Mean (SD)” value (MAD study part 1; [21]) was 5.507 (2.275) L/hour and the “CL/F, Median” value (MAD study part 1; [21]) was 5.607 L/h. The “CL/F, Min–max” value (MAD study part 1; [21]) was 1.86 to 8.76 L/h, the “Ctrough, Mean (SD)” value (MAD study part 1; [21]) was 261.3 (267.1) ng/mL and the “Ctrough, Median” value (MAD study part 1; [21]) was 175.2 ng/mL. For the same compound, the “Ctrough, Min–max” value (MAD study part 1; [21]) was 60.4 to 841 ng/mL and the analgesic effects [1] was “significant analgesic effects”.
